# From paper PMC3018740 (Fitoterapia, 2010)
# “Also recorded” adds a separate entry of the source.
# Molecular target: T1, Human recombinant COX-2 (Homo sapiens, UniProt P35354)
# T1 sequence (P35354 18-604): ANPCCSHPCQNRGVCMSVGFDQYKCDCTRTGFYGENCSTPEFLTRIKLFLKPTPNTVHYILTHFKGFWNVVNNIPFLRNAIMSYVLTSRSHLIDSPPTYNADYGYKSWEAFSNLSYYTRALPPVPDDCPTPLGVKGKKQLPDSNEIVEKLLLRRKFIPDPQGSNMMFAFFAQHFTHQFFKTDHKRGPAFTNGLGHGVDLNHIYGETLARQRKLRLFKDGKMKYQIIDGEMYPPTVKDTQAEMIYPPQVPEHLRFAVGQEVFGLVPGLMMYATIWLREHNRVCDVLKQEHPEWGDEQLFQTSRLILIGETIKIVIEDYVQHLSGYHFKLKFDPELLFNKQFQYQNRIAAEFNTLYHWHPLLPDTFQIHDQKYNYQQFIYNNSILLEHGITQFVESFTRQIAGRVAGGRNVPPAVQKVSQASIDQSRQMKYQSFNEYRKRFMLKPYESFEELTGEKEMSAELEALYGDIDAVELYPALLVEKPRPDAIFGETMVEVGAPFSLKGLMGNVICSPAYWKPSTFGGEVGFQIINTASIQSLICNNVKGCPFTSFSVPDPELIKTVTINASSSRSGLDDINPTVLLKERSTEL
# Test: Pulsed ultrafiltration LC-MS-MS screening for COX-2 ligands
# Type: binding
# Settings: bound/free ratio = (pulsed ultrafiltration peak area)/(peak area washing buffer)
row,Compound,Relative binding to COX-2
1,6-dehydro-6-gingerol,0
2,CCCCC/C=C/[C@H](O)CC(=O)CCc1ccc(O)c(OC)c1 [6-dehydro-8-gingerol],0
3,CCCCCCC/C=C/[C@H](O)CC(=O)CCc1ccc(O)c(OC)c1 [6-dehydro-10-gingerol],0.15 ± 0.01
4,CCCCC[C@H](O)C[C@H](O)CCc1ccc(O)c(OC)c1 [6-gingerdiol],0
5,CCCCCC(=O)CC(=O)CCc1ccc(O)c(OC)c1 [6-gingerdione],0.23 ± 0.02
6,CCCCC[C@H](O)CC(=O)CCc1ccc(O)c(OC)c1 [6-gingerol],0
7,CCCCC/C=C/C(=O)CCc1ccc(O)c(OC)c1 [6-shogaol],0
8,CCCCCCCC(O)CC(O)CCc1ccc(O)c(OC)c1 (stereo not shown) [8-gingerdiol],0
9,CCCCCCCC(=O)CC(=O)CCc1ccc(O)c(OC)c1 [8-gingerdione],0.20 ± 0.03
10,CCCCCCC[C@H](O)CC(=O)CCc1ccc(O)c(OC)c1 [8-gingerol],0
11,CCCCCCCCCC(=O)CCc1ccc(O)c(OC)c1 [8-paradol],0.70 ± 0.02
12,CCCCCCC/C=C/C(=O)CCc1ccc(O)c(OC)c1 [8-shogaol],0.27 ± 0.02
13,CCCCCCCCCC(=O)CC(=O)CCc1ccc(O)c(OC)c1 [10-gingerdione],0.24 ± 0.05
14,CCCCCCCCC[C@H](O)CC(=O)CCc1ccc(O)c(OC)c1 [10-gingerol],0.17 ± 0.03
15,CCCCCCCCCCCC(=O)CCc1ccc(O)c(OC)c1 [10-paradol],0
16,CCCCCCCCC/C=C/C(=O)CCc1ccc(O)c(OC)c1 [10-shogaol],0.35 ± 0.03
17,CCCCCCCCCCC[C@H](O)CC(=O)CCc1ccc(O)c(OC)c1 [12-gingerol],0.23 ± 0.01
18,CCCCCCCCCCC/C=C/C(=O)CCc1ccc(O)c(OC)c1 [12-shogaol],0

# Same assay, conditions: pulsed ultrafiltration LC-MS-MS
row,Compound,Specific binding to COX-2 (in words)
1,CCCCCCC/C=C/[C@H](O)CC(=O)CCc1ccc(O)c(OC)c1 [6-dehydro-10-gingerol],bound to the enzyme active site
2,CCCCCC(=O)CC(=O)CCc1ccc(O)c(OC)c1 [6-gingerdione],bound to the enzyme active site
3,CCCCC[C@H](O)CC(=O)CCc1ccc(O)c(OC)c1 [6-gingerol],not 6-gingerol or 8-gingerol bound to COX-2
4,CCCCCCCC(=O)CCc1ccc(O)c(OC)c1 [6-paradol],bound to the enzyme active site; also recorded: bound to COX-2
5,CCCCC/C=C/C(=O)CCc1ccc(O)c(OC)c1 [6-shogaol],COX-2 ligands but not 6-shogaol or 12-shogaol
6,CCCCCCCC(=O)CC(=O)CCc1ccc(O)c(OC)c1 [8-gingerdione],bound to the enzyme active site
7,CCCCCCC[C@H](O)CC(=O)CCc1ccc(O)c(OC)c1 [8-gingerol],not 6-gingerol or 8-gingerol bound to COX-2
8,CCCCCCCCCC(=O)CCc1ccc(O)c(OC)c1 [8-paradol],bound to the enzyme active site; also recorded: bound to COX-2
9,CCCCCCC/C=C/C(=O)CCc1ccc(O)c(OC)c1 [8-shogaol],bound to the enzyme active site; also recorded: COX-2 ligands
10,CCCCCCCCCC(=O)CC(=O)CCc1ccc(O)c(OC)c1 [10-gingerdione],bound to the enzyme active site
11,CCCCCCCCC[C@H](O)CC(=O)CCc1ccc(O)c(OC)c1 [10-gingerol],bound to the enzyme active site; also recorded: bound to COX-2
12,CCCCCCCCCCCC(=O)CCc1ccc(O)c(OC)c1 [10-paradol],not 10-paradol bound to COX-2
13,CCCCCCCCC/C=C/C(=O)CCc1ccc(O)c(OC)c1 [10-shogaol],bound to the enzyme active site; also recorded: COX-2 ligands
14,CCCCCCCCCCC[C@H](O)CC(=O)CCc1ccc(O)c(OC)c1 [12-gingerol],bound to the enzyme active site; also recorded: bound to COX-2
15,CCCCCCCCCCC/C=C/C(=O)CCc1ccc(O)c(OC)c1 [12-shogaol],COX-2 ligands but not 6-shogaol or 12-shogaol

# Molecular target: T1, Human recombinant COX-2
# Test: COX-2 inhibition assay
# Type: biochemical
# Settings: read-out: IC50 COX-2; purified compounds
row,Compound,IC50
1,CCCCCCC/C=C/C(=O)CCc1ccc(O)c(OC)c1 [8-shogaol],17.5 ± 2.2 µM
2,CCCCCCCCC[C@H](O)CC(=O)CCc1ccc(O)c(OC)c1 [10-gingerol],32 ± 1.5 µM
3,CCCCCCCCC/C=C/C(=O)CCc1ccc(O)c(OC)c1 [10-shogaol],7.5 ± 0.6 µM

# Molecular target: T2, ovine COX-1 (Ovis aries, UniProt P05979)
# T2 sequence (P05979 25-600): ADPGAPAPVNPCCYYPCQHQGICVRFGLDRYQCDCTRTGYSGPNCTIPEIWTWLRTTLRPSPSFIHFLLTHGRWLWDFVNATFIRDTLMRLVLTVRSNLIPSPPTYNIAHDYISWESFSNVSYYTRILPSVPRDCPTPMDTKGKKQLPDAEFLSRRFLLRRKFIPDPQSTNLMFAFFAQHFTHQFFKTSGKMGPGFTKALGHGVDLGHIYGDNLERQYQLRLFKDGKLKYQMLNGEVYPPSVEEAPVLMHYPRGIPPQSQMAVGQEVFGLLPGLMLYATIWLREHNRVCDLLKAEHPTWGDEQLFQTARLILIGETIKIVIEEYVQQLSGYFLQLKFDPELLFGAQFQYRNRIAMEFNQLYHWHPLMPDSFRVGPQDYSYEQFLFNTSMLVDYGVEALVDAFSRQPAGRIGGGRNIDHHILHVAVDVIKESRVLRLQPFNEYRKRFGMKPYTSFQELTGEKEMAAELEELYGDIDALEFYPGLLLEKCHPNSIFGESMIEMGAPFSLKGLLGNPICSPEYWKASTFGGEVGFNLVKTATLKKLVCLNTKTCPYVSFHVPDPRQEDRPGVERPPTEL
# Test: COX-1 inhibition assay
# Type: biochemical
# Settings: not given
# Summary of the method: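 PGE2 produced by COX-1 with test compound present was quantified by LC-MS-MS. Percent inhibition was calculated against PGE2 from the negative-control incubation. Each compound was tested at 12 concentrations, three times each. IC50 was obtained by fitting the inhibition curve.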
row,Compound,Inhibition of COX-1 (in words)
1,CCCCCCC/C=C/C(=O)CCc1ccc(O)c(OC)c1 [8-shogaol],No inhibition of COX-1 was detected; also recorded: did not inhibit COX-1
2,CCCCCCCCC[C@H](O)CC(=O)CCc1ccc(O)c(OC)c1 [10-gingerol],No inhibition of COX-1 was detected; also recorded: did not inhibit COX-1
3,CCCCCCCCC/C=C/C(=O)CCc1ccc(O)c(OC)c1 [10-shogaol],No inhibition of COX-1 was detected; also recorded: did not inhibit COX-1

# Same assay, conditions: read-out: IC50 COX-1; purified compounds
row,Compound,IC50
1,CCCCCCC/C=C/C(=O)CCc1ccc(O)c(OC)c1 [8-shogaol],> 50 µM
2,CCCCCCCCC[C@H](O)CC(=O)CCc1ccc(O)c(OC)c1 [10-gingerol],> 50 µM
3,CCCCCCCCC/C=C/C(=O)CCc1ccc(O)c(OC)c1 [10-shogaol],> 50 µM

# Test system: COX-2
# Test: not given
# Settings: read-out: Previously reported IC50 for inhibition of COX-2; cell-based assay; cited from earlier work
row,Compound,IC50
1,CCCCC[C@H](O)CC(=O)CCc1ccc(O)c(OC)c1 [6-gingerol],> 50 µM
2,CCCCC/C=C/C(=O)CCc1ccc(O)c(OC)c1 [6-shogaol],2.1 µM
3,CCCCCCC[C@H](O)CC(=O)CCc1ccc(O)c(OC)c1 [8-gingerol],10 µM
4,CCCCCCC/C=C/C(=O)CCc1ccc(O)c(OC)c1 [8-shogaol],7.2 µM
